Measurements taken from ChEMBL document CHEMBL1255453, “Affinity of ceftaroline and other beta-lactams for penicillin-binding proteins from Staphylococcus aureus and Streptococcus pneumoniae” (Antimicrob Agents Chemother, 2010).
≈ marks a conversion by molar mass, not a printed value.

Assays:
[1] = target: T1, Penicillin-binding protein 2B (Streptococcus pneumoniae serotype 4 (strain ATCC BAA-334 / TIGR4), UniProt P0A3M5); assay: Binding affinity to against penicillin-susceptible Streptococcus pneumoniae 1076 PBP2B by competitive binding assay
T1 sequence (P0A3M5 whole entry): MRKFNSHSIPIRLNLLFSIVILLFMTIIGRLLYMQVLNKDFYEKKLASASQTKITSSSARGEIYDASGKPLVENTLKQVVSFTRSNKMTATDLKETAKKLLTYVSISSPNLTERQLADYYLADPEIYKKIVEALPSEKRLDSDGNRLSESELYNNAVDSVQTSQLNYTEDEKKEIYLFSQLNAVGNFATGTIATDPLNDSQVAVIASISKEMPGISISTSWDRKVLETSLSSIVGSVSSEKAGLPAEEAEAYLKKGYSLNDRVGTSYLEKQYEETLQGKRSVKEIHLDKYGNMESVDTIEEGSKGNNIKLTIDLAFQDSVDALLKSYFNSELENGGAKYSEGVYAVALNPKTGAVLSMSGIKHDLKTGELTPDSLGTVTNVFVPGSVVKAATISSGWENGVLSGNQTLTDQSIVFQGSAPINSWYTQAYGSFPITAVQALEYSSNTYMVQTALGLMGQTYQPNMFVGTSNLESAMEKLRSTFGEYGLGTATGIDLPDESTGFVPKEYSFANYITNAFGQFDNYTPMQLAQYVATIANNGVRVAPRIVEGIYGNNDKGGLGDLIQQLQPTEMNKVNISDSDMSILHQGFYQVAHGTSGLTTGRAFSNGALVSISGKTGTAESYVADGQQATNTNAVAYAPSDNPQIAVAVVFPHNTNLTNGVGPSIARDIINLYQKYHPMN
In short: (§1)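 Whole pneumococcal cells grown to OD600 0.3 in Todd-Hewitt broth with 0.5% yeast extract, resuspended in 50 mM NaPO4 pH 7.0. Cells (10^8–5 × 10^8 CFU/ml) incubated with β-lactam 10 min at 37°C, then Bocillin FL 10 μg/ml, 15 min at 37°C. SDS-PAGE, 520 nm fluorescence; IC50 = 50% inhibition of Bocillin FL binding; 2 experiments.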

[2] = Binding affinity to penicillin-resistant Streptococcus pneumoniae 3413 PBP2A by competitive binding assay
In short: (§2)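 Whole pneumococcal cells were grown to OD600 0.3 in Todd-Hewitt broth plus 0.5% yeast extract, then resuspended in 50 mM NaPO4, pH 7.0. Cells at 10^8 to 5 × 10^8 CFU/ml were exposed to β-lactam for 10 min at 37°C, alongside a reference without drug. They were then labeled with 10 μg/ml Bocillin FL for 15 min at 37°C. Proteins were resolved by SDS-PAGE and fluorescence read at 520 nm. IC50 was taken as 50% inhibition of Bocillin FL binding, from 2 experiments.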

[3] = target: T2, Penicillin-binding protein 1A (Streptococcus pneumoniae serotype 4 (strain ATCC BAA-334 / TIGR4), UniProt Q04707); assay: Binding affinity to against penicillin-susceptible Streptococcus pneumoniae 1076 PBP1A by competitive binding assay; in short: as §1
T2 sequence (Q04707 whole entry): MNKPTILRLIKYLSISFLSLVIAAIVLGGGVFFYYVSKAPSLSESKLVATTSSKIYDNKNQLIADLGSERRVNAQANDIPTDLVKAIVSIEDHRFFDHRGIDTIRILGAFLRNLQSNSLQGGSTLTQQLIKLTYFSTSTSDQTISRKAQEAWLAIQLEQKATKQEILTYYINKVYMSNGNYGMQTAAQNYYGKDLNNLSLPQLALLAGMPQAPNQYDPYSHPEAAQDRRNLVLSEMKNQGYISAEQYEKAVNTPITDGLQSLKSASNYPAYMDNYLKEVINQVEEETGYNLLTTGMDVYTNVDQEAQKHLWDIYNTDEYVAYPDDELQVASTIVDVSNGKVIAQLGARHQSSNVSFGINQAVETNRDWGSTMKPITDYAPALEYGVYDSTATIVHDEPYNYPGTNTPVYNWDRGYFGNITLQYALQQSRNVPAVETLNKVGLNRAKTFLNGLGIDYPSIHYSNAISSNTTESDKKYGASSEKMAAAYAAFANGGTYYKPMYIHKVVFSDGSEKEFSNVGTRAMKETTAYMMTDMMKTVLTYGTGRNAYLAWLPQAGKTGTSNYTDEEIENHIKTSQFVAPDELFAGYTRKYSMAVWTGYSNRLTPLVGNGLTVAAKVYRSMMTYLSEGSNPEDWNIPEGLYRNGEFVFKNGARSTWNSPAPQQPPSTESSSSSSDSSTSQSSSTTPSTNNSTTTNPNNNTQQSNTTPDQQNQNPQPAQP

[4] = Binding affinity to penicillin-resistant Streptococcus pneumoniae 2527 PBP2A by competitive binding assay; in short: as §2
[5] = Binding affinity to against penicillin-susceptible Streptococcus pneumoniae 1076 PBP1B by competitive binding assay; in short: as §1
[6] = target: T1, Penicillin-binding protein 2B; assay: Binding affinity to penicillin-resistant Streptococcus pneumoniae 3413 PBP2B by competitive binding assay; in short: as §2
[7] = Binding affinity to penicillin-resistant Streptococcus pneumoniae 3413 PBP3 by competitive binding assay; in short: as §2
[8] = Binding affinity to penicillin-resistant Streptococcus pneumoniae 24 PBP3 by competitive binding assay; in short: as §2
[9] = Binding affinity to penicillin-resistant Streptococcus pneumoniae 24 PBP1B by competitive binding assay; in short: as §1
[10] = target: T3, Penicillin-binding protein 2x (Streptococcus pneumoniae serotype 4 (strain ATCC BAA-334 / TIGR4), UniProt P14677); assay: Binding affinity to penicillin-resistant Streptococcus pneumoniae 24 PBP2X by competitive binding assay; in short: as §2
T3 sequence (P14677 whole entry, looked up): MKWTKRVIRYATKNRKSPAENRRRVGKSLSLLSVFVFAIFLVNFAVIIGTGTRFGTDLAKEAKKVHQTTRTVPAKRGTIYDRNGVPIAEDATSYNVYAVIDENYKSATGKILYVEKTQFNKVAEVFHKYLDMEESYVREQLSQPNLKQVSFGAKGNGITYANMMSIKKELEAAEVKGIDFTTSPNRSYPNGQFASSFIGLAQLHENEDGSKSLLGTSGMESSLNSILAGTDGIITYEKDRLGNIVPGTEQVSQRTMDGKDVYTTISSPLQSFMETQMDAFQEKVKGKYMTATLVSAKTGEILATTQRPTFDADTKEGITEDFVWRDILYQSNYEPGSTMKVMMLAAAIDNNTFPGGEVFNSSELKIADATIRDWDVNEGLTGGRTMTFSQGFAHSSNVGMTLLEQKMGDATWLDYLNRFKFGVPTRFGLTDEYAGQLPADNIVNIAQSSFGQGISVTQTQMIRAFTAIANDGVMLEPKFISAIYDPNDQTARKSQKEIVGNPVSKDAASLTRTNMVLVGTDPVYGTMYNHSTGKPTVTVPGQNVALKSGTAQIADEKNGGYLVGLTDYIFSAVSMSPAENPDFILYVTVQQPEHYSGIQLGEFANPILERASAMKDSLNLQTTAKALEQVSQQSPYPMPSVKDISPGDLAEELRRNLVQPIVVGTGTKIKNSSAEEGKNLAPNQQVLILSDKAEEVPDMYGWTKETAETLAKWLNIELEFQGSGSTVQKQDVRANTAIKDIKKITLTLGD

[11] = target: T3, Penicillin-binding protein 2x; assay: Binding affinity to penicillin-resistant Streptococcus pneumoniae 2527 PBP2X by competitive binding assay; in short: as §2
[12] = Binding affinity to penicillin-resistant Streptococcus pneumoniae 3413 PBP1B by competitive binding assay; in short: as §2
[13] = target: T2, Penicillin-binding protein 1A; assay: Binding affinity to penicillin-resistant Streptococcus pneumoniae 2527 PBP1A by competitive binding assay; in short: as §2
[14] = target: T1, Penicillin-binding protein 2B; assay: Binding affinity to penicillin-resistant Streptococcus pneumoniae 24 PBP2B by competitive binding assay; in short: as §2
[15] = Binding affinity to penicillin-resistant Streptococcus pneumoniae 24 PBP2A by competitive binding assay; in short: as §1

| SMILES | IC50 [1] [µM] | IC50 [2] [µg/mL] | IC50 [3] [nM] | IC50 [4] [µg/mL] | IC50 [5] [µg/mL] | IC50 [6] [µM] | IC50 [7] [µg/mL] | IC50 [8] [µg/mL] | IC50 [9] [µg/mL] | IC50 [10] [nM] | IC50 [11] [nM] | IC50 [12] [µg/mL] | IC50 [13] [nM] | IC50 [14] [µM] | IC50 [15] [µg/mL] |
| --- | --- | --- | --- | --- | --- | --- | --- | --- | --- | --- | --- | --- | --- | --- | --- |
| CO/N=C(\C(=O)N[C@@H]1C(=O)N2C(C(=O)O)=C(COC(C)=O)CS[C@H]12)c1csc(N)n1 [CEFOTAXIME] | > 70.3 | 0.25 (≈ 0.549 µM) | 220 | 0.25 (≈ 0.549 µM) | 0.25 (≈ 0.549 µM) | 35.1 | 0.1 (≈ 0.22 µM) | 0.1 (≈ 0.22 µM) | 8 (≈ 17.6 µM) | 2200 | 220 | 4 (≈ 8.78 µM) | 549 | 35.1 | 0.5 (≈ 1.1 µM) |
| CO/N=C(\C(=O)N[C@@H]1C(=O)N2C(C(=O)O)=C(CSc3nc(=O)c(O)nn3C)CS[C@H]12)c1csc(N)n1 [CEFTRIAXONE] | > 57.7 | 1 (≈ 1.8 µM) | 180 | 0.25 (≈ 0.451 µM) | 0.1 (≈ 0.18 µM) | 28.9 | 0.25 (≈ 0.451 µM) | 0.25 (≈ 0.451 µM) | 1 (≈ 1.8 µM) | 1800 | 180 | 4 (≈ 7.21 µM) | 451 | 28.9 | 1 (≈ 1.8 µM) |
